In ChEMBL document CHEMBL3399974, “Discovery and SAR of novel series of imidazopyrimidinones and dihydroimidazopyrimidinones as positive allosteric modulators of the metabotropic glutamate receptor 5 (mGlu5)” (Bioorg Med Chem Lett, 2015):

Legend:
[1] = molecular target: Metabotropic glutamate receptor 5 (Rattus norvegicus) (UniProt P31424); assay: Positive allosteric modulation at rat mGluR5 expressed in HEK293 cells assessed as amplitude of response at 30 uM by calcium mobilization assay relative to glutamate; assay type: functional, cell-based
How it was run: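 HEK293 cells stably expressing rat mGlu5 were used in a calcium mobilization assay. Test compound was given at 30 µM, and response amplitude is expressed as percent of the maximal response to 100 µM glutamate. Values are the average of three or more independent determinations.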

[2] = molecular target: T1, Metabotropic glutamate receptor 5 (Rattus norvegicus, UniProt P31424); assay: Positive allosteric modulation at rat mGluR5 expressed in HEK293 cells by calcium mobilization assay; assay type: functional, cell-based
How it was run: (§1)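 HEK293 cells stably expressing rat mGlu5 were run in a 'triple add' calcium mobilization assay that detects agonism, PAM and NAM activity together. Response amplitude was expressed as % of the maximal response to 100 µM glutamate. Values are the mean of three or more independent determinations.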

[3] = Drug metabolism in human liver microsomes assessed as compound metabolized at 1 uM after 15 mins; assay type: ADME; details: read-out: Drug metabolism
How it was run: (§2)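 Test compound at 1 µM was incubated for 15 min with liver microsomes (human for HLM, rat for RLM). Read-out was % of compound metabolized.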

[4] = Drug metabolism in rat liver microsomes assessed as compound metabolized at 1 uM after 15 mins; assay type: ADME; details: read-out: Drug metabolism; how it was run: as §2
[5] = molecular target: T1, Metabotropic glutamate receptor 5; assay: Negative allosteric modulation at rat mGluR5 expressed in HEK293 cells by calcium mobilization assay; assay type: functional, cell-based; how it was run: as §1
[6] = molecular target: Metabotropic glutamate receptor 5 (Rattus norvegicus) (UniProt P31424); assay: Negative allosteric modulation at rat mGluR5 expressed in HEK293 cells by calcium mobilization assay relative to glutamate; details: 30 uM

Metabotropic glutamate receptor 5 (Rattus norvegicus), sequence (P31424 21-1203 limits assumed): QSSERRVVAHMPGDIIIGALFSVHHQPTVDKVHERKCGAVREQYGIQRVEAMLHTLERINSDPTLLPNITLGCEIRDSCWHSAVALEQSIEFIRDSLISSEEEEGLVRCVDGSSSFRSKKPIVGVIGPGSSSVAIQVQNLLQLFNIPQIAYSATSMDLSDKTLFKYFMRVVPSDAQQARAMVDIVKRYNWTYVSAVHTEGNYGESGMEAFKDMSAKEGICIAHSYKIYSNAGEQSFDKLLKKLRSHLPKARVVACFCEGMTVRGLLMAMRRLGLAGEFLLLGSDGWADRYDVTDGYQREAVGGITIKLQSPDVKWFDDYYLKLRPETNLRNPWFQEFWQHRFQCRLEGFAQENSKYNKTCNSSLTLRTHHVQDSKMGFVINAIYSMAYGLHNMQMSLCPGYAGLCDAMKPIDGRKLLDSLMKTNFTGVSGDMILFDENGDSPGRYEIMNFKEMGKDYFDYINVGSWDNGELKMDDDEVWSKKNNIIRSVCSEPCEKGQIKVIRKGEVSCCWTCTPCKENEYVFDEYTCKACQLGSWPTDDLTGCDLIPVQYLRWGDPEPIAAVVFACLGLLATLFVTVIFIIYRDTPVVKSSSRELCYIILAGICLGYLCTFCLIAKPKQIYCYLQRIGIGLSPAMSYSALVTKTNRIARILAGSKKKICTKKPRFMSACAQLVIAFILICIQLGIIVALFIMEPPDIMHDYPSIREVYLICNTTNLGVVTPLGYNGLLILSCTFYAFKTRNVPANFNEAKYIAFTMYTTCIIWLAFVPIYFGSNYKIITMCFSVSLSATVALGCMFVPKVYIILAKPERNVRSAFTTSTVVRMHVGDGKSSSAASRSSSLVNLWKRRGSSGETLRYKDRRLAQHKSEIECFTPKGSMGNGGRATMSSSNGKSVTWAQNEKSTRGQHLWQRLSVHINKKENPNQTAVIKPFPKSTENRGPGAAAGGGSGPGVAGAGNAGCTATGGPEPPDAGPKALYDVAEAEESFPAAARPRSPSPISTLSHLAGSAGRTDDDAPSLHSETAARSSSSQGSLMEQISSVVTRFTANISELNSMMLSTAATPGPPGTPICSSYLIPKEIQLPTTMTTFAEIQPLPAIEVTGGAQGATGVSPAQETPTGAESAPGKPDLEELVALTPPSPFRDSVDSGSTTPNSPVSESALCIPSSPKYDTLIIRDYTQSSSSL
T1 sequence (P31424 whole entry): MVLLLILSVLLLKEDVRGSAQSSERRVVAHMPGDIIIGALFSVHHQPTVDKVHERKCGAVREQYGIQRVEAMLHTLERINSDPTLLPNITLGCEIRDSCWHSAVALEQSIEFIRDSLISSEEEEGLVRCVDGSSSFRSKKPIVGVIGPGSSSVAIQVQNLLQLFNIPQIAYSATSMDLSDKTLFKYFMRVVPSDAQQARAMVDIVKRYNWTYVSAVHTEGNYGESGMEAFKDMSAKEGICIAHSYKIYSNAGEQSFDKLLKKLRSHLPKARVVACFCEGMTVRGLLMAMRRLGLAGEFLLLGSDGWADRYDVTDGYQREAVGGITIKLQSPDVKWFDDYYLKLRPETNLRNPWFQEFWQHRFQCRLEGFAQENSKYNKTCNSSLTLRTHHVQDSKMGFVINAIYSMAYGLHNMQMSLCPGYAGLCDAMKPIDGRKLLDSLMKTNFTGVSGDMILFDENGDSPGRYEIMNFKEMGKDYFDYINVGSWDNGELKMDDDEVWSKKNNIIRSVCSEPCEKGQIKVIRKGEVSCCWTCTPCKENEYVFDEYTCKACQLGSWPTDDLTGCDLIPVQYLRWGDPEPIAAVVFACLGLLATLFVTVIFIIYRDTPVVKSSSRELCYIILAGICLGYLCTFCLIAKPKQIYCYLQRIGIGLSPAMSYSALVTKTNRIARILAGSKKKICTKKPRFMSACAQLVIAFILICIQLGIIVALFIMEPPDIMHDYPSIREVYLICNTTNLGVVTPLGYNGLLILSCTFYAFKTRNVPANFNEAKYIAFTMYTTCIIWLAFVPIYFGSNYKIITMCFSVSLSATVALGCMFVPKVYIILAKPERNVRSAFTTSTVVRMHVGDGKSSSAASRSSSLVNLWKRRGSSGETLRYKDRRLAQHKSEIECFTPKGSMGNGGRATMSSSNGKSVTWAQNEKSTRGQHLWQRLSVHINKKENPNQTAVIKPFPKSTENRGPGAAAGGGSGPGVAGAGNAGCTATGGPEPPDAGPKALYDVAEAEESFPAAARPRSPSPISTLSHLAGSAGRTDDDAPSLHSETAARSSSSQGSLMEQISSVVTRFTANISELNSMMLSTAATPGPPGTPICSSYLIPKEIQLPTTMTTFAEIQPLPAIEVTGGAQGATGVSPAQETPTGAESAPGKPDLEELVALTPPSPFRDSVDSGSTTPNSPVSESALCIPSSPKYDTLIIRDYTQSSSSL

| Structure (SMILES) | Emax [1] [%] | EC50 [2] [nM] | metabolised at 0.25 h, 1 µM [3] [%] | metabolised at 0.25 h, 1 µM [4] [%] | IC50 ([5]; read-out: IC50) [nM] | IC50 [6] [nM] | IC50 ([5]; read-out: pIC50 (converted)) [nM] |
| --- | --- | --- | --- | --- | --- | --- | --- |
| O=c1n(CC2CC2)ccc2nc(COc3ccccc3)cn12 | 47 | 1120 | – | – | – | – | – |
| O=C1N(c2ccc(F)cc2)CCc2nc(COc3cccc(F)c3)cn21 | 72 | 69 | 0 | 29 | – | – | – |
| O=c1n(-c2cccc(F)c2)ccc2nc(COc3ccccc3)cn12 | 69 | 514 | 47 | 71 | – | – | – |
| O=C1N(c2ccc(F)cc2)CCc2nc(COc3ccc(F)cc3)cn21 | 88 | 197 | 3 | 11 | – | – | – |
| Cc1cn(-c2ccc(F)cc2)c(=O)n2cc(COc3ccccc3)nc12 | – | – | 36 | 71 | 1000 | 16 | – |
| Cc1cc2nc(COc3ccccc3)cn2c(=O)n1-c1ccc(F)cc1 | 60 | 2070 | – | – | – | – | – |
| Cc1nc(N2CCc3nc(COc4ccccc4)cn3C2=O)ccc1F | 91 | 183 | 31 | 93 | – | – | – |
| O=c1n(-c2ccc(F)cc2)ccc2nc(COc3cccnc3)cn12 | 65 | > 10000 | – | – | – | – | – |
| Cn1ccc2nc(COc3ccccc3)cn2c1=O | 67 | > 10000 | – | – | – | – | – |
| Cc1cc(-n2ccc3nc(COc4ccccc4)cn3c2=O)ncc1F | 77 | 435 | 17 | 49 | – | – | – |
| Cc1cccc(OCc2cn3c(n2)CCN(c2ccc(F)cc2)C3=O)c1 | 47 | 285 | – | – | – | – | – |
| O=c1n(-c2ccc(F)c(F)c2)ccc2nc(COc3ccccc3)cn12 | 93 | 230 | – | – | – | – | – |
| Cc1cc(N2CCc3nc(COc4ccccc4)cn3C2=O)ncc1F | 87 | 371 | – | – | – | – | – |
| O=c1n(-c2ccc(F)cc2)ccc2nc(COc3cccc(F)c3)cn12 | 91 | 230 | 13 | 28 | – | – | – |
| Cc1c(COc2ccccc2)nc2n1C(=O)N(c1ccc(F)cc1)CC2 | – | – | 21 | 46 | – | 529 | 525 |
| O=C1N(c2ccc(F)cn2)CCc2nc(COc3ccccc3)cn21 | 66 | 359 | 1 | 14 | – | – | – |
| Cc1nc(-n2ccc3nc(COc4ccccc4)cn3c2=O)ccc1F | 77 | 375 | 8 | 50 | – | – | – |
